Source: ChEMBL document CHEMBL3232818, “Imidazole-derived 2-[N-carbamoylmethyl-alkylamino]acetic acids, substrate-dependent modulators of insulin-degrading enzyme in amyloid-β hydrolysis” (Eur J Med Chem, 2014)
≈ marks a conversion by molar mass, not a printed value. Each block holds one compound with its values, some of them ahead of it.

Columns and labels:
Neprilysin = Neprilysin (Homo sapiens, UniProt P08473); assay: Inhibition of human NEP-mediated amyloid beta hydrolysis
[1] = biological target: T1, Endothelin-converting enzyme 1 (Homo sapiens, UniProt P42892); assay: Inhibition of human recombinant ECE1-mediated amyloid beta hydrolysis after 45 mins by fluorimetry assay
T1 sequence (P42892 whole entry): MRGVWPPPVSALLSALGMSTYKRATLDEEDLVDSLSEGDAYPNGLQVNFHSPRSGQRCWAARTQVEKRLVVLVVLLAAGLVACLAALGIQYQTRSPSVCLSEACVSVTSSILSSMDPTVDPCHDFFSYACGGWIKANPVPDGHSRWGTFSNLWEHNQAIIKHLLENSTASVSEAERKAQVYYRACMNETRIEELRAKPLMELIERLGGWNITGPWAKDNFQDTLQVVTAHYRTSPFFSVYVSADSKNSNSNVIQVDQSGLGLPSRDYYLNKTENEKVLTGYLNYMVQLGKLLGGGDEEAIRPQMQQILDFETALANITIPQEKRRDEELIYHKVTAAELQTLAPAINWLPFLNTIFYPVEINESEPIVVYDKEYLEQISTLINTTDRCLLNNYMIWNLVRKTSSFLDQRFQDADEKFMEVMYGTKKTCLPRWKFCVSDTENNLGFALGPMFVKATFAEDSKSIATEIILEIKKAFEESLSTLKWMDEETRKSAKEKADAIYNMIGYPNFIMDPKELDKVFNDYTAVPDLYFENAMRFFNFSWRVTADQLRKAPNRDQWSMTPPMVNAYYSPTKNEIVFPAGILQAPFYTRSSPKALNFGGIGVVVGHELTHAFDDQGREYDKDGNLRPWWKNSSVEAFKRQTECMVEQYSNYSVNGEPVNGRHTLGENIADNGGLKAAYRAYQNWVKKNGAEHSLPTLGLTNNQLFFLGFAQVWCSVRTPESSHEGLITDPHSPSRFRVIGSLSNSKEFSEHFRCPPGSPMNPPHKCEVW

[2] = biological target: Angiotensin-converting enzyme (Homo sapiens, UniProt P12821); assay: Inhibition of human ACE-mediated amyloid beta hydrolysis
[3] = biological target: Angiotensin-converting enzyme 2 (Homo sapiens, UniProt Q9BYF1); assay: Inhibition of human recombinant ACE2-mediated amyloid beta hydrolysis using Mca-Tyr-Val-Ala-Asp-Pro-Ala-Lys-(DNP)-OH as substrate after 20 mins by fluorimetry assay
[4] = biological target: Disintegrin and metalloproteinase domain-containing protein 17 (Homo sapiens, UniProt P78536); assay: Inhibition of human recombinant TACE-mediated amyloid beta hydrolysis after 5 mins by fluorimetry assay
Interstitial collagenase = biological target: T2, Interstitial collagenase (Homo sapiens, UniProt P03956); assay: Inhibition of human recombinant MMP1-mediated amyloid beta hydrolysis using DNP-Pro-Cha-Gly- Cys(Me)-His-Ala- Lys(n-Me-Abz)-NH2 as substrate after 40 mins by fluorimetry assay
T2 sequence (P03956 whole entry): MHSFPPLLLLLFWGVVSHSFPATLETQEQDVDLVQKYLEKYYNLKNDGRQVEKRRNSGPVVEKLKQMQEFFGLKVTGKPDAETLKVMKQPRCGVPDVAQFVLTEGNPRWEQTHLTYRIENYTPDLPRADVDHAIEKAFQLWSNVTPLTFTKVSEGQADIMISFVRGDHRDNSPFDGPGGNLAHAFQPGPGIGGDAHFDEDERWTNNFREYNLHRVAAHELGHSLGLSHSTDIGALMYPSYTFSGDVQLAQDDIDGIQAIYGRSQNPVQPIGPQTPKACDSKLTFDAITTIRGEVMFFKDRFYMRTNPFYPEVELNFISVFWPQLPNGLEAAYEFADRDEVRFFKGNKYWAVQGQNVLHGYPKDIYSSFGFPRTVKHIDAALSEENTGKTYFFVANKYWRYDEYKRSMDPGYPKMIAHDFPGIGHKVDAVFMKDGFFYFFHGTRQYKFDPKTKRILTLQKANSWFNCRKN

Collagenase 3 = Collagenase 3 (Homo sapiens, UniProt P45452); assay: Inhibition of human recombinant MMP13-mediated amyloid beta hydrolysis after 10 mins by fluorimetry assay
[5] = Solubility of the compound in PBS at pH 7.4; assay type: physicochemical
[6] = PBS-octanol partition coefficient, log D of the compound; assay type: physicochemical
[7] = Half life in mouse plasma at 10 uM by LC-MS/MS analysis; assay type: ADME, cell-free
[8] = Half life in human liver microsomes at 1 uM by LC-MS/MS analysis; assay type: ADME
[9] = Half life in IHH cell culture medium at 10 uM by LC-MS/MS analysis; assay type: physicochemical, HH
In short: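 Stability measured in William's E medium with 10% fetal calf serum.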

Insulin-degrading enzyme = biological target: T3, Insulin-degrading enzyme (Homo sapiens, UniProt P14735); assay: Inhibition of human recombinant IDE-mediated amyloid beta (16 to 23) hydrolysis using ATTO 655-Cys-Lys-Leu-Val-Phe-Phe-Ala-Glu-Asp-Trp as substrate preincubated for 10 mins measured after 30 mins by spectrophotometer analysis
T3 sequence (P14735 whole entry): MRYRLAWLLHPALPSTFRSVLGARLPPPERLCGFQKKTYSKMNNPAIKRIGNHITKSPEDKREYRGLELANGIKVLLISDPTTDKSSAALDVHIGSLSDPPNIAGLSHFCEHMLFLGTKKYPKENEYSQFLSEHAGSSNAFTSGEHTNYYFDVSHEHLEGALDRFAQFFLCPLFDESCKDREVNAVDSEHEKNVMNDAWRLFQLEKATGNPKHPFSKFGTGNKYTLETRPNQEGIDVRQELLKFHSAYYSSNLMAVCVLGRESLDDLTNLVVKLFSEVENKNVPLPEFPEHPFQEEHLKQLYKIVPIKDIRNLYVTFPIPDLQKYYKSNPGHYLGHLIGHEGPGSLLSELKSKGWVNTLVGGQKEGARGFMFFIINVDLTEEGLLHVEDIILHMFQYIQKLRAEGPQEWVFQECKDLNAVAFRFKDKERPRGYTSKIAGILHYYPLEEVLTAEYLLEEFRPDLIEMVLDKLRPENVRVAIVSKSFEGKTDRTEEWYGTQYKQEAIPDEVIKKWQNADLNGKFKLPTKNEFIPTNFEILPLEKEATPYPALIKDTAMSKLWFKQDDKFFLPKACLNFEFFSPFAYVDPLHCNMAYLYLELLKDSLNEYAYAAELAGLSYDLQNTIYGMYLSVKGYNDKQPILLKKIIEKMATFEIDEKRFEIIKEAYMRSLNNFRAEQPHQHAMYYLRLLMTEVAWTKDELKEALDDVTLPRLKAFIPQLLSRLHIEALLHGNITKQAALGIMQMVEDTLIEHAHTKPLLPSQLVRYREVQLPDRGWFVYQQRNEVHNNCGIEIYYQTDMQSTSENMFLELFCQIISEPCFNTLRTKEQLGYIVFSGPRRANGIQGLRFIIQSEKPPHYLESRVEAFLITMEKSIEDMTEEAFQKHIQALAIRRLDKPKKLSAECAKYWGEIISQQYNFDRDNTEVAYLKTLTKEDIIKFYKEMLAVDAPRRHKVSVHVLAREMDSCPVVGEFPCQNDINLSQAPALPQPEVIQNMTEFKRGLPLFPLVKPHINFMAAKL

Sequence of Neprilysin (P08473 whole entry): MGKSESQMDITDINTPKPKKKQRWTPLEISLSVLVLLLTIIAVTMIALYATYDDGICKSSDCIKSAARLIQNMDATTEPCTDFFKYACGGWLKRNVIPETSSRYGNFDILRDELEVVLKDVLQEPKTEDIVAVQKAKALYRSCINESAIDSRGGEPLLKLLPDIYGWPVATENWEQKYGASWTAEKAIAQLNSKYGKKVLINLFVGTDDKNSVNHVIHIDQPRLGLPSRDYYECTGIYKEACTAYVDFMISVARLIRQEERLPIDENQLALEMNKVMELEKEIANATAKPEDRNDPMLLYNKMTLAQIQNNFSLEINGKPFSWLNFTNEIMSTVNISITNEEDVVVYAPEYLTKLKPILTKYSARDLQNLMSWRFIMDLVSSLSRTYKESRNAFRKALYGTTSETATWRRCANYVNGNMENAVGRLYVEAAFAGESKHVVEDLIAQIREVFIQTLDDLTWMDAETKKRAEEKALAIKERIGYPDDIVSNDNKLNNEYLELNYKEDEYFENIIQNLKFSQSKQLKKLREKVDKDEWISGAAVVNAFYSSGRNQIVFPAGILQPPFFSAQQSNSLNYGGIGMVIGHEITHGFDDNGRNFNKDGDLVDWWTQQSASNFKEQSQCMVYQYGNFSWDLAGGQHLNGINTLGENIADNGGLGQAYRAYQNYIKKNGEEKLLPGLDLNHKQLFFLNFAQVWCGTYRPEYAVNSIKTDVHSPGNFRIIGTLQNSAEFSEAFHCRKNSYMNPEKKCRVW
Sequence of Disintegrin and metalloproteinase domain-containing protein 17 (P78536 whole entry, the tested form may be a part): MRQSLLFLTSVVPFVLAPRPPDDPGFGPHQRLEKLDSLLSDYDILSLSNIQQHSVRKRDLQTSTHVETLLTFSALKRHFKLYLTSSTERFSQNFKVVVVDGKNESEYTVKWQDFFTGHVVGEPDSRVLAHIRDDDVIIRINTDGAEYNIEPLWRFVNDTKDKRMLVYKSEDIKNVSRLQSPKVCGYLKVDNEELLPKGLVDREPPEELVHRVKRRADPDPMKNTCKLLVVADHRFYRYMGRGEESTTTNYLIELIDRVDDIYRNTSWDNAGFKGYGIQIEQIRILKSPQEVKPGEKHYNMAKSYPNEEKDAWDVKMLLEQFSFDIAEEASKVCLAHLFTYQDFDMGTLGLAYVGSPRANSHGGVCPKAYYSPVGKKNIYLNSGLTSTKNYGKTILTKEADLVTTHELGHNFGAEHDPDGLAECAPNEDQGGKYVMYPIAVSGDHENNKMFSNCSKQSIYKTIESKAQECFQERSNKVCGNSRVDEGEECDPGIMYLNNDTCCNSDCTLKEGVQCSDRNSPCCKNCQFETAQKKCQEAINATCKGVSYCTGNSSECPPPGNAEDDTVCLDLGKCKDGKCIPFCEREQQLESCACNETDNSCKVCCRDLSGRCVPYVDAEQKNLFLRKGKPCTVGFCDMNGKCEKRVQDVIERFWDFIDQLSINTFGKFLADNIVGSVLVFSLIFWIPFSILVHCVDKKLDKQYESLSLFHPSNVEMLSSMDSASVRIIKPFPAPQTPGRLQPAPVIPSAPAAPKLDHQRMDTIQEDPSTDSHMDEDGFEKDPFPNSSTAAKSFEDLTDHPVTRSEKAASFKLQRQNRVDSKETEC
Sequence of Angiotensin-converting enzyme 2 (Q9BYF1 whole entry, the tested form may be a part): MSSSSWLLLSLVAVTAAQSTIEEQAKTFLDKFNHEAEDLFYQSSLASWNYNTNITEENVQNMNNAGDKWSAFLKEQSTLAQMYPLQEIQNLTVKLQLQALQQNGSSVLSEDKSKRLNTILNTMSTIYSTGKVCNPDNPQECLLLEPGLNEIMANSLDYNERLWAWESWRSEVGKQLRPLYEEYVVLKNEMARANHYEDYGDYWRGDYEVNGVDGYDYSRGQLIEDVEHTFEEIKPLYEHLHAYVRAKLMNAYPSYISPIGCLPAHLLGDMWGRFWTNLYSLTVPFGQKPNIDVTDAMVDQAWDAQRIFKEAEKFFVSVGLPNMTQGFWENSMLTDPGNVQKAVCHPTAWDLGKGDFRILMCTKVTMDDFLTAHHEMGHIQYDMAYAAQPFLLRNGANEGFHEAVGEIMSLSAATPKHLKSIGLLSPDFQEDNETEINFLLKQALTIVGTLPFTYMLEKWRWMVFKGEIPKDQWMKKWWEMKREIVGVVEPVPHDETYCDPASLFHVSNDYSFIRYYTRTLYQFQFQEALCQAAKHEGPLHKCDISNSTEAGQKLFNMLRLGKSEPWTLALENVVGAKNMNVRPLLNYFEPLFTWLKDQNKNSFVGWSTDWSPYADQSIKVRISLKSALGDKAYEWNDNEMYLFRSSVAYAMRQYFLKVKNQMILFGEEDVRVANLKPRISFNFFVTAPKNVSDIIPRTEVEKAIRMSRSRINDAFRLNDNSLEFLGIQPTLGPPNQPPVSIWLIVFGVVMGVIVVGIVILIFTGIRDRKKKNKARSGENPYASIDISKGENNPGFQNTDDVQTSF
Sequence of Angiotensin-converting enzyme (P12821 whole entry): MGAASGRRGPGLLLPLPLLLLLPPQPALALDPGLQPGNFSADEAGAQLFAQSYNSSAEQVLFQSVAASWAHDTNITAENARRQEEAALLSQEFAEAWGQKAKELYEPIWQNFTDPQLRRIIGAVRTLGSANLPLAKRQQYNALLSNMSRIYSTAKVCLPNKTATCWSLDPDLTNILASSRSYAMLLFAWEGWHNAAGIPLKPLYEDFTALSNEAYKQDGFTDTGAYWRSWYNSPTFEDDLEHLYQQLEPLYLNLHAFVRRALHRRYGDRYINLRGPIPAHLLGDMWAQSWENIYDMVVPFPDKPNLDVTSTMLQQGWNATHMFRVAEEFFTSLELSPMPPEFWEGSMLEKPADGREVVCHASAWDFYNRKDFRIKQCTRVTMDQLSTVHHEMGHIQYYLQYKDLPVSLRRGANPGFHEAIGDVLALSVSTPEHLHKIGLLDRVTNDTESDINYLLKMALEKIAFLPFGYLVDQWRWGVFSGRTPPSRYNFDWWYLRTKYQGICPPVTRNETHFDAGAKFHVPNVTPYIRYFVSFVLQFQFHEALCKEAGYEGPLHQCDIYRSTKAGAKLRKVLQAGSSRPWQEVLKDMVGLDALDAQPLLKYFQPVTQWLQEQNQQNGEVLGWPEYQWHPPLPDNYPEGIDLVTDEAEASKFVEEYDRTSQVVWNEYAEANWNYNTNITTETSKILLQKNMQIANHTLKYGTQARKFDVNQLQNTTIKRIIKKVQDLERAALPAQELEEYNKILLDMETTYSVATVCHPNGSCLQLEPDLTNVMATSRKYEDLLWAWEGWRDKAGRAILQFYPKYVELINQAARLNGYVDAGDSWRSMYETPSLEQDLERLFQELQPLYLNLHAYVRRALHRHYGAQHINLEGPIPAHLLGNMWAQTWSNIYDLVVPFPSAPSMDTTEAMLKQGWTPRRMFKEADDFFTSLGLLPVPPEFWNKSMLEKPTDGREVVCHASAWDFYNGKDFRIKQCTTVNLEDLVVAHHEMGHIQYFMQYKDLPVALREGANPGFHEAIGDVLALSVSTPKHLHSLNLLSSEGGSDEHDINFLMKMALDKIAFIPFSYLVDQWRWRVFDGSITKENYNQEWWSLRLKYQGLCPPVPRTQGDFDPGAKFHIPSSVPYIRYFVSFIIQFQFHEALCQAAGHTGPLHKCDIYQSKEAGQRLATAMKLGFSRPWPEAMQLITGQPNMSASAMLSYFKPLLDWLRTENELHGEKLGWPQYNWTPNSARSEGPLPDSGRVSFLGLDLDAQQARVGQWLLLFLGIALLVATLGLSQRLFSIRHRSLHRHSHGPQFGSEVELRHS

SMILES: CNC(=O)[C@H](Cc1c[nH]cn1)NC(=O)CN(CCCc1ccccc1)CC(=O)O
IC50 (Neprilysin): > 100 µM
IC50 [1]: > 100 µM
IC50 [2]: > 100 µM
IC50 [3]: > 100 µM
IC50 [4]: > 100 µM
IC50 (Interstitial collagenase): > 100 µM
IC50 (Collagenase 3): > 100 µM
solubility [5]: 68 µM (≈ 27.3 µg/mL)
logD [6]: -1.4
half-life at 10 µM [7]: > 48 h
half-life at 1 µM [8]: > 0.667 h
half-life at 10 µM [9]: > 24 h

IC50 (Insulin-degrading enzyme): > 100 µM
SMILES: COC(=O)[C@H](Cc1c[nH]cn1)NC(=O)CN(CC(=O)O)C(=O)c1ccccc1

IC50 (Insulin-degrading enzyme): > 100 µM
SMILES: COC(=O)[C@H](Cc1ccccc1)NC(=O)CN(CC(=O)O)Cc1ccccc1
